According to ChEMBL document CHEMBL3414545, “Fused heterocycles bearing bridgehead nitrogen as potent HIV-1 NNRTIs. Part 4: design, synthesis and biological evaluation of novel imidazo[1,2-a]pyrazines” (Eur J Med Chem, 2015):
Structures can show the parent of a compound that is named as a salt. The source made the active and inactive calls. The rule behind the calls is not given here.

Columns and labels:
[1] = test system: Human immunodeficiency virus 1; test: Antiviral activity against HIV1 3B infected in human MT4 cells assessed as reduction in virus-induced cytopathic effect after 5 days by MTT assay; type: functional, organism-based; conditions: Human immunodeficiency virus 1, 3B, MT4, 120 h
Method in brief: (§1)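 Exponentially growing MT-4 cells were pelleted and resuspended at 6 × 10⁵ cells/mL, then infected with virus stock at 100–300 CCID₅₀. Compounds were added at infection as serial five-fold dilutions in triplicate wells, with untreated infected and mock-infected controls. Viability was read spectrophotometrically by MTT five days post-infection. EC₅₀ is the concentration giving 50% protection from viral cytopathic effect.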

[2] = test system: Human immunodeficiency virus 1; test: Antiviral activity against HIV1 RES056 expressing reverse transcriptase K103N/Y181C double mutant infected in human MT4 cells assessed as reduction in virus-induced cytopathic effect after 5 days by MTT assay; type: functional, organism-based; conditions: Human immunodeficiency virus 1, RES056, MT4, 120 h
Method in brief: (§2)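 MT-4 cells resuspended at 6 × 10⁵ cells/mL, then infected with 100–300 CCID₅₀ of HIV-1 IIIB or RES056 or left mock-infected. Compound, in serial five-fold dilutions in triplicate wells, was added at the start. Viability was read by MTT after 5 days. EC₅₀ is 50% protection from viral cytopathicity, CC₅₀ is 50% viability loss in mock-infected cells, and SI is CC₅₀/EC₅₀.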

[3] = Selectivity index, ratio of CC50 for mock-infected human MT4 cells to EC50 for HIV1 3B infected in human MT4 cells; type: toxicity, cell-based; conditions: mock-infected and infected with HIV1 3B, read-out: Selectivity Index; method in brief: as §2
[4] = Selectivity index, ratio of CC50 for mock-infected human MT4 cells to EC50 for HIV1 RES056 expressing reverse transcriptase K103N/Y181C double mutant; type: toxicity, cell-based; conditions: read-out: Selectivity Index; method in brief: as §2
[5] = target: Human immunodeficiency virus type 1 reverse transcriptase (Human immunodeficiency virus 1, UniProt Q72547); test: Inhibition of HIV1 reverse transcriptase assessed as reduction in biotin-labeled dUTP incorporation into DNA using poly(A) x oligo(dT)15 as template/primer after 1 hr by ELISA
Method in brief: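 Wild-type HIV-1 RT was assayed with a plate-bound homopolymer poly[A]·oligo[dT]₁₅ template/primer and biotin-dUTP, following the Roche RT kit protocol. Incorporated biotin-dUTP, a measure of RT activity, was quantified by ELISA. Percentage inhibition was calculated by formula, and IC₅₀ is the concentration inhibiting biotin-dUTP incorporation by 50%.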

[6] = test system: Human immunodeficiency virus 2; test: Antiviral activity against HIV2 strain ROD infected in human MT4 cells assessed as reduction in virus-induced cytopathic effect at subtoxic concentration; type: functional, organism-based; conditions: ISOLATE ROD; method in brief: as §1

SMILES | EC50 [1] [µM] | EC50 [2] [µM] | selectivity ratio [3] | selectivity ratio [4] | IC50 [5] [µM] | inhibition [6]
Cc1cc(Br)cc(C)c1Oc1nc(Nc2ccc([N+](=O)[O-])cc2)cn2ccnc12 | 4 | > 28 | 7 | < 1 | 4.1 | inactive
Cc1cc(Br)cc(C)c1Oc1nc(Nc2ccc(C#N)cc2)cn2ccnc12 | 0.98 | > 28 | 28 | < 1 | 0.41 | inactive
Cc1cccc(C)c1Oc1nc(Nc2ccc(CC#N)cc2)cn2ccnc12 | > 156 | > 156 | < 1 | < 1 | 5.7 | inactive
Cc1cc(C)c(Oc2nc(Nc3ccc(C#N)cc3)cn3ccnc23)c(C)c1 | 0.26 | > 33 | 126 | < 1 | 0.4 | inactive
O=[N+]([O-])c1ccc(Nc2cn3ccnc3c(Oc3c(F)cc(F)cc3F)n2)cc1 | > 28 | > 28 | < 1 | < 1 | 11 | inactive
Cc1cc(C#N)cc(C)c1Oc1nc(Nc2ccc([N+](=O)[O-])cc2)cn2ccnc12 | 2.3 | > 29 | 13 | < 1 | 14 | inactive
Cc1cc(C)c(Oc2nc(Nc3ccc(CC#N)cc3)cn3ccnc23)c(C)c1 | 9.2 | > 117 | 13 | < 1 | 0.36 | inactive
Cc1cc(C#N)cc(C)c1Oc1nc(Nc2ccc(CC#N)cc2)cn2ccnc12 | 19 | > 282 | 15 | < 1 | 0.17 | inactive
Cc1cc(Cl)cc(C)c1Oc1nc(Nc2ccc(C#N)cc2)cn2ccnc12 | 0.87 | > 34 | 39 | < 1 | 1.1 | inactive
Cc1ccnc2c1NC(=O)c1cccnc1N2C1CC1 [NEVIRAPINE] | – | ≥ 7.6 | – | – | – | –
Cc1cccc(C)c1Oc1nc(Nc2ccc(C#N)cc2)cn2ccnc12 | 6.5 | > 32 | 5 | < 1 | 0.82 | inactive
CC(C)Nc1cccnc1N1CCN(C(=O)c2cc3cc(NS(C)(=O)=O)ccc3[nH]2)CC1 [DELAVIRDINE MESYLATE] | – | > 36 | > 67 | 1 | – | –
Cc1cc(C)c(Oc2nc(Nc3ccc([N+](=O)[O-])cc3)cn3ccnc23)c(C)c1 | 1.3 | > 34 | 25 | < 1 | 4.7 | inactive
Cc1cccc(C)c1Oc1nc(Nc2ccc([N+](=O)[O-])cc2)cn2ccnc12 | > 5.3 | – | < 1 | – | 334 | inactive
Cc1cc(C#N)cc(C)c1Oc1nc(Nc2ccc(Cl)cc2)cn2ccnc12 | > 13 | – | < 1 | – | 5.5 | inactive
N#Cc1ccc(Nc2cn3ccnc3c(Oc3c(F)cc(F)cc3F)n2)cc1 | 7.2 | > 38 | 5 | < 1 | 0.47 | inactive
Cc1cn([C@H]2C[C@H](N=[N+]=[N-])[C@@H](CO)O2)c(=O)[nH]c1=O [ZIDOVUDINE] | – | 0.01 | > 13100 | > 9150 | – | –
Cc1cc(C)c(Oc2nc(Nc3ccc(Cl)cc3)cn3ccnc23)c(C)c1 | > 12 | > 12 | < 1 | < 1 | 5.9 | inactive
Cc1cc(Cl)cc(C)c1Oc1nc(Nc2ccc([N+](=O)[O-])cc2)cn2ccnc12 | 4.6 | > 33 | 7 | < 1 | 1.3 | inactive
Nc1ccn([C@@H]2CS[C@H](CO)O2)c(=O)n1 [LAMIVUDINE] | – | – | > 39 | – | – | –
Cc1cccc(C)c1Oc1nc(Nc2ccc(Cl)cc2)cn2ccnc12 | > 57 | > 57 | < 1 | < 1 | 15 | inactive
Cc1cc(C#N)cc(C)c1Oc1nc(Nc2ccc(C#N)cc2)nc(N)c1Br [ETRAVIRINE] | 0.004 | 0.02 | – | – | – | –
Cc1cc(C#N)cc(C)c1Oc1nc(Nc2ccc(C#N)cc2)nc2[nH]ccc12 | 0.0009 | – | – | – | – | –
O=c1[nH]cnc2c1ncn2[C@H]1CC[C@@H](CO)O1 [DIDANOSINE] | – | – | > 9 | – | – | –
Cc1cc(C#N)cc(C)c1Oc1nc(Nc2ccc(C#N)cc2)cn2ccnc12 | 0.32 | > 73 | ≥ 224 | 1 | 0.26 | inactive
